In brackets after ≈: the same amount, converted by molar mass.
Assays:
[1] = test system: Streptococcus; test: In vitro minimum concentration for germicidal effect on Streptococcus.; assay type: functional
[2] = test system: thymidylate synthase (Cryptococcus neoformans)
[3] = test system: Staphylococcus aureus; test: In vitro inhibition of Staphylococcus aureus growth.; assay type: functional
Procedure, shortened: (§1)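 Bacterial clinical isolates (S. aureus, group D Streptococcus) grown in nutrient broth pH 7.2, inoculum 10³ cells/tube, with serial dilutions of compound from a DMSO stock.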

[4] = test system: thymidylate synthase (Lactobacillus casei)
[5] = test system: thymidylate synthase (Pneumocystis carinii)
[6] = test system: Staphylococcus aureus; test: In vitro evaluation for minimum germicidal effect on Staphylococcus aureus was determined; assay type: functional
[7] = test system: MT4; test: In vitro cytotoxicity against mock infected MT-4 cells.; assay type: functional; conditions: Homo sapiens
Procedure, shortened: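 Uninfected MT-4 cells, 1 × 10⁴ per well in RPMI with 10% FCS, with serial compound dilutions from a DMSO stock. Incubated 4 days at 37 °C, run in parallel with the anti-HIV assay. Viable cells counted by MTT; reported as CC50.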

[8] = target: Thymidylate synthase (Homo sapiens) (UniProt P04818)
[9] = Ratio of cytotoxic concentration to that of minimum inhibitory concentration against Streptococcus (CC50/MIC50).; assay type: functional
[10] = test system: Cryptococcus neoformans; test: In vitro inhibition of Cryptococcus neoformans growth.; assay type: functional
Procedure, shortened: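 Cr. neoformans in Sabouraud dextrose broth pH 5.7, 10³ blastospores or CFU/tube, serial compound dilutions, 37 °C, read after 5 days. MIC is the lowest concentration with no macroscopic growth. MGC is taken by subculturing negative tubes onto drug-free Sabouraud agar.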

[11] = test system: Streptococcus; test: In vitro inhibition of Streptococcus growth.; assay type: functional; procedure, shortened: as §1
[12] = target: T1, Thymidylate synthase (Lactobacillus casei) (UniProt P00469); conditions: Lacticaseibacillus casei
T1 sequence (whole entry): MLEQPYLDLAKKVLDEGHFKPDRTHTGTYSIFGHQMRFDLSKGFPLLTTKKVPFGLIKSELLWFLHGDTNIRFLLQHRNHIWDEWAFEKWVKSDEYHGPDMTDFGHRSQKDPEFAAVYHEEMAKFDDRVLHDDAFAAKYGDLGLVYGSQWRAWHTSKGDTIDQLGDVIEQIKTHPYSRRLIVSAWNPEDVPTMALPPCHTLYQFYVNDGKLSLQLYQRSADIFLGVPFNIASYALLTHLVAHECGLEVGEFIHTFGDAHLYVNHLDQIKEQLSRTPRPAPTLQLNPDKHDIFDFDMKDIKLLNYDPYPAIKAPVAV

[13] = target: T1, Thymidylate synthase (Lactobacillus casei); test: Compound was evaluated for the percentage inhibition against Lactobacillus casei Thymidylate synthase (LcTS) at 27 uM; conditions: Lacticaseibacillus casei
Procedure, shortened: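 Single concentration 27 µM, initial TS rates measured with and without inhibitor; IF = Vii/Vi. Purified L. casei TS, TES 50 mM pH 7.4 buffer with MgCl2, formaldehyde, EDTA, 2-mercaptoethanol; dUMP 120 µM, folate 60 µM, 20 °C. Read-out is absorbance rise at 340 nm. At least three determinations, each within 10% of the mean.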

Chain of Thymidylate synthase (Homo sapiens) (P04818 2-313 limits assumed): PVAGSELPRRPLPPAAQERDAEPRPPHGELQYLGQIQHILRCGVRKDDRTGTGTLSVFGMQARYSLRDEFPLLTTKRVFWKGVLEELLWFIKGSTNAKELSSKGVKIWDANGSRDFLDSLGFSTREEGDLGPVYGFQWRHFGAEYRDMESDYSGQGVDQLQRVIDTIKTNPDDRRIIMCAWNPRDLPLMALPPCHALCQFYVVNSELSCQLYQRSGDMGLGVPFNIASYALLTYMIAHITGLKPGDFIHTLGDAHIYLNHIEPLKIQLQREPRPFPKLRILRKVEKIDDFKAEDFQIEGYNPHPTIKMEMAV

| Structure (SMILES) | IF [2] | MIC [3] [µM] | IF [4] | IF [5] | IF [8] | MIC [10] [µM] | MIC [11] [µM] | IF [12] | inhibition [13] [%] | MGC [1] [µM] | MGC [6] [µM] | CC50 [7] [µM] | SI [9] |
| --- | --- | --- | --- | --- | --- | --- | --- | --- | --- | --- | --- | --- | --- |
| O=C1OC(c2ccc(O)cc2)(c2ccc(O)c3ccccc23)c2ccccc21 (stereo not drawn) | 0.389 | 17 (≈ 6.26 µg/mL) | 0.529 | 0.498 | 0.172 | > 54 | 8 (≈ 2.95 µg/mL) |  |  | 34 | 54 | 54 | 6.7 |
| O=C1OC(c2ccc(O)cc2)(c2ccc(O)cc2)c2ccc(Cl)c3cccc1c23.O=C1OC(c2ccc(O)cc2)(c2ccc(O)cc2)c2cccc3c(Cl)ccc1c23 |  | 8 |  |  | 0.438 | > 69 | 8 |  |  | 8 | 16 | 69 |  |
| O=C1OC(c2ccc(O)cc2)(c2ccc(O)cc2)c2ccc([N+](=O)[O-])c3cccc1c23 |  | 15 (≈ 6.2 µg/mL) |  |  | 0.424 | > 41 | > 41 |  |  |  | 30 | 41 |  |
| O=C1OC(c2ccc(O)cc2)(c2ccc(O)cc2)c2ccc3c4c(ccc1c24)CC3 | 0.344 | 16 (≈ 6.31 µg/mL) | 0.409 | 0.344 | 0.475 | > 53 | 16 (≈ 6.31 µg/mL) |  |  | 32 | 32 | 53 | 3.3 |
| O=C1OC(c2ccc(O)c(Cl)c2)(c2ccc(O)c(Cl)c2)c2ccc(Cl)c3cccc1c23.O=C1OC(c2ccc(O)c(Cl)c2)(c2ccc(O)c(Cl)c2)c2cccc3c(Cl)ccc1c23 |  | 3 |  |  | 1 | 9.37 | 1.6 |  |  | 1.6 | 3 | 63 |  |
| O=C1OC(c2ccc(O)cc2)(c2ccc(O)cc2)c2ccc(Br)c3cccc1c23.O=C1OC(c2ccc(O)cc2)(c2ccc(O)cc2)c2cccc3c(Br)ccc1c23 | 0.243 | 7 | 0.112 | 0.536 | 0.453 | 37.5 | 7 |  |  | 28 | 28 | 76 | 10.8 |
| O=C1OC(c2ccc(O)c(Cl)c2)(c2ccc(O)c(Cl)c2)c2cc3ccccc3cc21 |  | 3.1 (≈ 1.36 µg/mL) | 0.093 |  | 0.103 | > 200 | 3.1 (≈ 1.36 µg/mL) |  |  | 6.2 | 6.2 | 120 | 39.6 |
| O=C1OC(c2ccc(O)cc2)(c2ccc(O)cc2)c2cc3ccccc3cc21 | 0.215 | 17 (≈ 6.26 µg/mL) | 0.247 | 0.459 | 0.594 | > 79 | 34 (≈ 12.5 µg/mL) |  |  | 34 | 68 | 79 | 2.3 |
| O=C1OC(c2ccc(O)c(F)c2)(c2ccc(O)c(F)c2)c2cc3ccccc3cc21 | 0.507 | 15 (≈ 6.07 µg/mL) | 0.298 | 0.582 | 0.521 | > 94 | 15 (≈ 6.07 µg/mL) |  |  | 15 | 30 | 94 | 6.2 |
| O=C1OC(c2ccc(O)c(Cl)c2)(c2ccc(O)c(Cl)c2)c2ccc(Br)c3cccc1c23.O=C1OC(c2ccc(O)c(Cl)c2)(c2ccc(O)c(Cl)c2)c2cccc3c(Br)ccc1c23 |  | 3.1 | 0.36 |  | 1 | > 200 | 3.1 |  |  | 3.1 | 12.5 | 154 | 49.6 |

Continued, in another order:

| IF [2] | MIC [3] [µM] | IF [4] | IF [5] | IF [8] | MIC [10] [µM] | MIC [11] [µM] | IF [12] | inhibition [13] [%] | Structure (SMILES) | MGC [1] [µM] | MGC [6] [µM] | CC50 [7] [µM] | SI [9] |
| --- | --- | --- | --- | --- | --- | --- | --- | --- | --- | --- | --- | --- | --- |
|  | > 58 |  |  | 0.182 | > 58 | 38 (≈ 12.1 µg/mL) | 0.444 |  | O=C1OC(c2ccc(O)cc2)(c2ccc(O)cc2)c2ccccc21 [PHENOLPHTHALEIN] | 58 |  | 58 |  |
| < 0.04 | 4 (≈ 1.49 µg/mL) | 0.086 | 0.418 | 1 | > 66 | 8 (≈ 2.97 µg/mL) |  |  | O=C1OC(O)(c2ccc(O)c(Cl)c2)c2ccc([N+](=O)[O-])c3cccc1c23 (stereo not drawn) | 8 | 17 | 66 | 8.24 |
| 0.704 | 32 (≈ 12.4 µg/mL) | 0.47 | 0.725 | 0.67 | > 77 | 32 (≈ 12.4 µg/mL) |  |  | O=C1OC(c2ccc(O)c(Cl)c2)(c2ccc(O)c(Cl)c2)c2ccccc21 | 32 | 64 | 77 | 2.4 |
|  | 7 (≈ 3.06 µg/mL) |  |  | 0.814 | 9.37 (≈ 4.1 µg/mL) | 1.8 (≈ 0.787 µg/mL) |  |  | O=C1OC(c2ccc(O)c(Cl)c2)(c2ccc(O)c(Cl)c2)c2cccc3cccc1c23 | 3.5 | 14 | 46 |  |
| 0.576 | > 263 | 0.781 | 0.151 | 0.957 | 18.7 (≈ 5.47 µg/mL) | 171 (≈ 50 µg/mL) |  |  | O=C1OC(O)(c2ccccc2O)c2cccc3cccc1c23 (stereo not drawn) | 263 |  | 263 | 1.5 |
| 0.836 | > 21 | 0.624 | 0.749 | 1 | > 21 | > 21 |  | 47 | COc1ccc(C2(c3ccc(OC)cc3)OC(=O)c3cccc4cccc2c34)cc1 |  |  | 21 |  |
|  | > 89 |  |  | 1 | > 89 | 72 (≈ 25.1 µg/mL) |  |  | Cc1ccc(C(C)C)c(O)c1C1(O)OC(=O)c2cccc3cccc1c23 (stereo not drawn) | >89 |  | 89 |  |
|  | 34 (≈ 12.5 µg/mL) |  |  | 0.272 | > 41 | 17 (≈ 6.26 µg/mL) |  |  | O=C1OC(c2ccc(O)cc2)(c2ccc(O)cc2)c2cccc3cccc1c23 | 34 | 41 | 41 |  |
|  | 25 (≈ 10.1 µg/mL) |  |  | 1 | > 200 | 25 (≈ 10.1 µg/mL) |  |  | O=C1OC(c2ccc(O)c(F)c2)(c2ccc(O)c(F)c2)c2cccc3cccc1c23 | 25 | 50 | 117 |  |

Source: ChEMBL document CHEMBL1132636, “Phthalein derivatives as a new tool for selectivity in thymidylate synthase inhibition” (J Med Chem, 1999)
